Measurements reported in ChEMBL document CHEMBL1147738, “Potent and selective mitogen-activated protein kinase kinase (MEK) 1,2 inhibitors. 1. 4-(4-bromo-2-fluorophenylamino)-1- methylpyridin-2(1H)-ones” (J Med Chem, 2006).
Values after ≈ are worked out from the molar mass of the structure shown.

Experiments:
[1] = Oral bioavailability in rat; type: ADME, organism-based; details: Sprague-Dawley, in vivo
How it was run: (§1)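 Male Sprague Dawley rats (6-10 weeks) received IV 1 mg/kg (10% DMSO/90% saline) and PO 10 mg/kg (1% CMC/0.5% Tween 80). Serial tail-vein plasma was taken up to 24 h (IV) or 72 h (PO) and analysed by LC/MS/MS (9 ng/mL to 20 µg/mL). Parameters were calculated non-compartmentally.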

[2] = Half life in rat at 1 mg/kg, iv; type: ADME, organism-based; set-up: dose 1 mg/kg, route intravenous; details: Sprague-Dawley, in vivo
How it was run: (§2)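 Male Sprague Dawley rats (6-10 weeks), fed ad lib, dosed IV at 1 mg/kg (1 mg/mL in 10% DMSO/90% normal saline, 1 mL/kg). Tail-vein EDTA blood sampled 1, 5, 15, 30 min and 1, 2, 4, 8, 12, 24 h. Plasma analysed by LC/MS/MS after methanol protein precipitation, range 9 ng/mL to 20 µg/mL. Parameters derived by non-compartmental analysis.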

[3] = biological target: AMP-activated protein kinase, AMPK (Homo sapiens) (UniProt P54646+O43741+P54619+Q9UGJ0+Q9Y478+Q13131+Q9UGI9); assay: Inhibition of AMPK at 10 uM; type: protein-complex assay
How it was run: (§3)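 Kinase panel run at Upstate (Dundee). Each compound was tested at 10 µM against each enzyme and reported as % inhibition.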

[4] = biological target: Ribosomal protein S6 kinase (P70S6K) (Homo sapiens) (UniProt Q9UBS0+P23443); assay: Inhibition of p70 S6K at 10 uM; type: protein-complex assay; how it was run: as §3
[5] = biological target: Mitogen-activated protein kinase 11 (Homo sapiens) (UniProt Q15759); assay: Inhibition of SAPK2b/p38--beta-2 at 10 uM; how it was run: as §3
[6] = test system: Malme-3M; assay: Inhibition of cellular viability of Malme-3M cells; type: functional, Homo sapiens
[7] = biological target: Glycogen synthase kinase-3 beta (Homo sapiens) (UniProt P49841); assay: Inhibition of GSK3b at 10 uM; how it was run: as §3
[8] = biological target: T1, Serine/threonine-protein kinase Chk1 (Homo sapiens) (UniProt O14757); assay: Inhibition of CHK1 at 10 uM; how it was run: as §3
T1 sequence (whole entry): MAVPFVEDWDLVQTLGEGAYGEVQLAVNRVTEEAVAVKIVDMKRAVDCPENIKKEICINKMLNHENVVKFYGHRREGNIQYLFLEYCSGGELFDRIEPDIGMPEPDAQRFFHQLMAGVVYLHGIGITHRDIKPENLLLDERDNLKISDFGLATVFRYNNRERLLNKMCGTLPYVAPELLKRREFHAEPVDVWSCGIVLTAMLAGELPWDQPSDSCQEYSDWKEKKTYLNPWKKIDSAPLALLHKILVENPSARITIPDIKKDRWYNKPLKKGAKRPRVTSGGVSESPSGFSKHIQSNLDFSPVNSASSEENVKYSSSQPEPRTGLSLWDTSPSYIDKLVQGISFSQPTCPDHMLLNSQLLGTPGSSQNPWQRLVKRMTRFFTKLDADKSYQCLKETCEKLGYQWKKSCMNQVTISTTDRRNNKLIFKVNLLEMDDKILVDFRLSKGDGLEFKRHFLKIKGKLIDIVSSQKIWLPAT

[9] = Volume of distribution in rat; type: ADME, organism-based; details: Sprague-Dawley, in vivo, read-out: Vdss; how it was run: as §1
[10] = biological target: cAMP-dependent protein kinase (PKA) (Homo sapiens) (UniProt P22694+P17612+P22612); assay: Inhibition of PKA at 10 uM; type: protein assay; how it was run: as §3
[11] = Clearance in presence of human hepatocytes; type: ADME, cell-based, Liver, Hepatocyte
How it was run: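 Human hepatocytes (fresh or cryopreserved) diluted to 2 x 10⁶ viable cells/mL in supplemented Krebs-Henseleit buffer pH 7.3, mixed 1:1 with 2 µM compound working solution. Incubated at 37 °C, 5% CO₂, duplicates, one plate per timepoint. Quenched with labetalol internal standard and centrifuged; compound remaining measured by LC-MS/MS (ESI+, MRM).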

[12] = biological target: Ribosomal protein S6 kinase alpha-1 (Homo sapiens) (UniProt Q15418); assay: Inhibition of MAPKAP-K1a at 10 uM; how it was run: as §3
[13] = test system: Rattus norvegicus; assay: AUC in rat at 1 mg/kg, iv; type: ADME, organism-based, Sprague-Dawley, Plasma; set-up: dose 1 mg/kg, route intravenous; details: in vivo; how it was run: as §2
[14] = Half life in rat at 10 mg/kg, po; type: ADME, organism-based; set-up: dose 10 mg/kg, route oral; details: Sprague-Dawley, in vivo
How it was run: (§4)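 Male Sprague Dawley rats (6-10 weeks) were given 10 mg/kg by oral gavage (2 mg/mL in 1% CMC/0.5% Tween 80, 5 mL/kg). Tail-vein EDTA blood was drawn at 15 and 30 min and 1, 2, 4, 8, 12, 24, 48, 72 h. Plasma was quantified by LC/MS/MS after methanol precipitation. Parameters came from non-compartmental analysis.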

[15] = biological target: T2, Lymphokine-activated killer T-cell-originated protein kinase (Homo sapiens) (UniProt Q96KB5); assay: Inhibition of PBK at 10 uM; how it was run: as §3
T2 sequence (whole entry): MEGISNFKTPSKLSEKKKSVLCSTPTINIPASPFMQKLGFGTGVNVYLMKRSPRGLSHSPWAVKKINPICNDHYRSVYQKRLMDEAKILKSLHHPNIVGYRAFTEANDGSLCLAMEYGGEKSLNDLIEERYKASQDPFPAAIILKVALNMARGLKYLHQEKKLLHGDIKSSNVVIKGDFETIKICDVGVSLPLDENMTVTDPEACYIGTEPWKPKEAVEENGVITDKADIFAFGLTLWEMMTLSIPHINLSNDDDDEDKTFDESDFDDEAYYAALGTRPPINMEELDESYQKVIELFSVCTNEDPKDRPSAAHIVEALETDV

[16] = biological target: Protein kinase C alpha type (Homo sapiens) (UniProt P17252); assay: Inhibition of PKCa at 10 uM; how it was run: as §3
[17] = test system: Malme-3M; assay: Inhibition of basal ERK phosphorylation in Malme-3M cells; type: functional, Homo sapiens
[18] = biological target: Mitogen-activated protein kinase 14 (Homo sapiens) (UniProt Q16539); assay: Inhibition of SAPK2a/p38 at 10 uM; how it was run: as §3
[19] = biological target: Casein kinase II (Homo sapiens) (UniProt P67870+P68400+P19784); assay: Inhibition of CK2 at 10 uM; type: protein-complex assay; how it was run: as §3
[20] = biological target: Rho-associated protein kinase 2 (Homo sapiens) (UniProt O75116); assay: Inhibition of ROCK 2 at 10 uM; how it was run: as §3
[21] = test system: Rattus norvegicus; assay: AUC in rat at 10 mg/kg, po; type: ADME, organism-based, Sprague-Dawley, Plasma; set-up: dose 10 mg/kg, route oral; details: in vivo; how it was run: as §4
[22] = biological target: Cyclin-dependent kinase 2/cyclin A (Homo sapiens) (UniProt P24941+P20248+P78396); assay: Inhibition of CDK2/cyclin A at 10 uM; type: protein-complex assay; how it was run: as §3
[23] = Clearance in rat; type: ADME, organism-based; details: Sprague-Dawley, in vivo; how it was run: as §1
[24] = Aqueous solubility at pH 6.5; type: physicochemical
How it was run: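 Thermodynamic shake-flask method: crystalline solid (0.5 mg, crystallinity confirmed by polarizing microscopy) in 0.5 mL 10 mM potassium phosphate, pH 6.5, swirled 24 h at room temperature. Filtered aliquots were quantified by HPLC-PDA against a calibration curve.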

Sequence of Glycogen synthase kinase-3 beta (Homo sapiens) (P49841 whole entry, looked up): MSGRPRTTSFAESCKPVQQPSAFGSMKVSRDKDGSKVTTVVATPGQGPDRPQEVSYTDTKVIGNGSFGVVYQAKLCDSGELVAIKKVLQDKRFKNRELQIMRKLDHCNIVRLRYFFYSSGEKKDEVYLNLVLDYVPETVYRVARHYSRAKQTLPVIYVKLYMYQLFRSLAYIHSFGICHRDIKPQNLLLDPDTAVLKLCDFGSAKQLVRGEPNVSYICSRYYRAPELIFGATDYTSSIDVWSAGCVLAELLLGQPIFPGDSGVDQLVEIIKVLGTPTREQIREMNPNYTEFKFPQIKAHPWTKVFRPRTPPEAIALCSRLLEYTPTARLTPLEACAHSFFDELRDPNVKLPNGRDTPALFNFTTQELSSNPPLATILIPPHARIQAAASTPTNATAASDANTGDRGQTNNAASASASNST
Sequence of Mitogen-activated protein kinase 11 (Homo sapiens) (Q15759 whole entry): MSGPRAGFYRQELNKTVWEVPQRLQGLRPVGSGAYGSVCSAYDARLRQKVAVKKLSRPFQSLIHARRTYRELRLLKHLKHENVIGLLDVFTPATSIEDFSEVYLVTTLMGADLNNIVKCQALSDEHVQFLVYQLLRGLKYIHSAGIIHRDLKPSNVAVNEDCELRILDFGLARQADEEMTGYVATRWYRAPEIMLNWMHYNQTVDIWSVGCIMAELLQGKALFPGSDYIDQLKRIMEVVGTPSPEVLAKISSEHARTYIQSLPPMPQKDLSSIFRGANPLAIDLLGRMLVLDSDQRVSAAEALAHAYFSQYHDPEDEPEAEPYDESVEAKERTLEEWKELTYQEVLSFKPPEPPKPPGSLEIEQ
Sequence of Mitogen-activated protein kinase 14 (Homo sapiens) (Q16539 whole entry): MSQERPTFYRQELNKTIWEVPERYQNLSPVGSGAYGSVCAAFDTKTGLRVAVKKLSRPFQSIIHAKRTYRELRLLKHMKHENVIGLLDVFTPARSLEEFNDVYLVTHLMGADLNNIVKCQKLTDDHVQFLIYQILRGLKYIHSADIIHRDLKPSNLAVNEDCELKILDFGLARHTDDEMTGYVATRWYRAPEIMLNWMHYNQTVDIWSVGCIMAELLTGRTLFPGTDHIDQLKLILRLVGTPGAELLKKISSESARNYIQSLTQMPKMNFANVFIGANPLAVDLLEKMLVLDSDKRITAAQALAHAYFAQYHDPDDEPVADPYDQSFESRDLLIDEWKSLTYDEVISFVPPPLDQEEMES
Sequence of Ribosomal protein S6 kinase alpha-1 (Homo sapiens) (Q15418 whole entry): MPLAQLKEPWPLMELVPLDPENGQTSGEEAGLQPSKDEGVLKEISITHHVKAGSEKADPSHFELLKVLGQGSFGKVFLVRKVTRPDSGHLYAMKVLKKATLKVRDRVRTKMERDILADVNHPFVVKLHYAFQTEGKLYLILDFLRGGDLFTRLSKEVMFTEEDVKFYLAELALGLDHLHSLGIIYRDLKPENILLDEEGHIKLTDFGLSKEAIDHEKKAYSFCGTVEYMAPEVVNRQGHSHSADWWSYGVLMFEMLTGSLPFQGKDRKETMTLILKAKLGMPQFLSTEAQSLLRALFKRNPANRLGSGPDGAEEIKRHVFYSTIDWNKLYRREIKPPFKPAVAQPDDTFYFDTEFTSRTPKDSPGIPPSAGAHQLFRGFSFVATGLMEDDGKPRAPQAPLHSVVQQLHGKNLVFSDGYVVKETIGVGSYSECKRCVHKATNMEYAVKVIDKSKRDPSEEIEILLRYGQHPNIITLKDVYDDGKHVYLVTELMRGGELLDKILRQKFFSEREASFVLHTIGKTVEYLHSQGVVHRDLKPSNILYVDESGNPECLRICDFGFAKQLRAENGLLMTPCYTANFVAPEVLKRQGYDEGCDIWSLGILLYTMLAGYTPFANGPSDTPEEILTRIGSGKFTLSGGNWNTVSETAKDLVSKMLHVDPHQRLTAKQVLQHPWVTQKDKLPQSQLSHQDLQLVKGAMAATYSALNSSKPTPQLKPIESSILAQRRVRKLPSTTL
Sequence of Rho-associated protein kinase 2 (Homo sapiens) (O75116 whole entry, looked up): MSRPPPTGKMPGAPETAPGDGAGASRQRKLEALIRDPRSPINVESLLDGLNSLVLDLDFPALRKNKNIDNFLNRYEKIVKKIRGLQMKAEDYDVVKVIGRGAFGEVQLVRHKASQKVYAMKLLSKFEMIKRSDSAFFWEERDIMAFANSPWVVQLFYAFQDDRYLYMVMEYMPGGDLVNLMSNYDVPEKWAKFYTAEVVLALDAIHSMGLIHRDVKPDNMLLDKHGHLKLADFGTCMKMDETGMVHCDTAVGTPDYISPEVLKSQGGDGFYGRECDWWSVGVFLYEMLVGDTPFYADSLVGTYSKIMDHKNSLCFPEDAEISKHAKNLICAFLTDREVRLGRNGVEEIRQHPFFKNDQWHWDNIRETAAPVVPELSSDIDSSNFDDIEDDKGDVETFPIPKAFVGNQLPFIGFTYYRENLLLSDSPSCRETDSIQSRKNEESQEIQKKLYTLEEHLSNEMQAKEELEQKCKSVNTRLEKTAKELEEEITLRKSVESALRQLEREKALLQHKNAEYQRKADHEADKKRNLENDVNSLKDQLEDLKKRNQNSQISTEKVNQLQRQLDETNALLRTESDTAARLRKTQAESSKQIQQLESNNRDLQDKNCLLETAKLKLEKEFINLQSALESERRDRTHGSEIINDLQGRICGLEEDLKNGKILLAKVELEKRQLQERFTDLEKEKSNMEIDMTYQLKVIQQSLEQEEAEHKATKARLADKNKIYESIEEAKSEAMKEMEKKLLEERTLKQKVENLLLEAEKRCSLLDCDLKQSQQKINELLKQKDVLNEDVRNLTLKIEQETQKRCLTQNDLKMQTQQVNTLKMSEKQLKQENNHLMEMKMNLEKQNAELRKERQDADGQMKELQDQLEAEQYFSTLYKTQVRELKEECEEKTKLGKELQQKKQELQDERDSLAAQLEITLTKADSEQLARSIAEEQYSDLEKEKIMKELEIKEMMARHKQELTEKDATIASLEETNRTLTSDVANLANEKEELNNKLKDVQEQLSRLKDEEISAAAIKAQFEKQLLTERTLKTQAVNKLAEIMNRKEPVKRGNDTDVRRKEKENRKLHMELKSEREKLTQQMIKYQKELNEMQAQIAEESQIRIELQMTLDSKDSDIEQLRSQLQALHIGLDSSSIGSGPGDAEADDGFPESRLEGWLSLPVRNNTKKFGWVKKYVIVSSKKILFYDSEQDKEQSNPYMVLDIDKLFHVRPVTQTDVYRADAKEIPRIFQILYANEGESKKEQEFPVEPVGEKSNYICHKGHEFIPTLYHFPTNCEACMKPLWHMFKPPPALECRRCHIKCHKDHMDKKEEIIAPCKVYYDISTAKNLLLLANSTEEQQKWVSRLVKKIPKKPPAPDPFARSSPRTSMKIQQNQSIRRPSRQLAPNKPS

Row | bioavailability [1] | half-life [2] | inhibition [3] | inhibition [4] | inhibition [5] | inhibition [7] | inhibition [8] | Vd [9] | inhibition [10] | CLhep predicted [11] | inhibition [12] | AUC [13] | half-life [14] | inhibition [16] | inhibition [18] | inhibition [19] | inhibition [20] | SMILES | Activity [6] | inhibition [15] | Activity [17] | also measured
1 | 80% | 2.5 h | 2% | -1% | 13% | 15% | 8% | 0.4 L/kg | -1% | 5 mL/min/kg | 3% | 8900 ng·h/mL | 4.7 h | 7% | -3% | 4% | 13% | CCONC(=O)c1cn(C)c(=O)c(C)c1Nc1ccc(Br)cc1F | 118 nM | 3% | 10.6 nM | AUC [21]: 75000 ng·h/mL; inhibition [22]: 20%; clearance [23]: 1.9 mL/min/kg; solubility [24]: 60 µg/mL (≈ 151 µM)
2 | 53% | 1.6 h | 19% | 18% | 16% | 17% | 11% | 1.1 L/kg | 15% | 6 mL/min/kg | -9% | 2260 ng·h/mL | 3 h | -3% | 20% | -1% | 13% | Cc1c(Nc2ccc(Br)cc2F)c(C(=O)NOCCO)cn(C)c1=O | 11 nM | -8% | 2 nM | AUC [21]: 12000 ng·h/mL; inhibition [22]: 9%; clearance [23]: 8 mL/min/kg; solubility [24]: 450 µg/mL (≈ 1090 µM)
3 | 73% | 3.5 h | -4% | -2% | 5% | 12% | -3% | 0.4 L/kg | -7% | 5 mL/min/kg | -8% | 11500 ng·h/mL | 4.7 h | 0% | 3% | -4% | 10% | CONC(=O)c1cn(C)c(=O)c(C)c1Nc1ccc(Br)cc1F | 265 nM | -4% | 39 nM | AUC [21]: 88300 ng·h/mL; inhibition [22]: 8%; clearance [23]: 1.5 mL/min/kg; solubility [24]: 200 µg/mL (≈ 521 µM)
